Source: paper PMC3014451 (Bioorganic & medicinal chemistry, 2010)
In brackets after ≈: the same amount, converted by molar mass. Each block holds one compound with its values, some of them ahead of it.

Assays:
[1] = test system: mutant G93A SOD1 aggregation in PC12 cells; assay: Mutant SOD1-induced cytotoxicity protection assay; type: cell-based; settings: maximum cell viability in cytotoxicity protection assay
[2] = Aqueous solubility screen in PBS; type: physicochemical; settings: PBS with 1% DMSO
[3] = Mouse plasma stability; type: in vitro ADME
Method in brief: (§1)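 Samples were taken at 15 s, 10, 20, 40 and 60 min and precipitated with acetonitrile containing haloperidol as internal standard, then analysed by LC-MS/MS for analyte/internal standard peak-area ratio. The plasma ratio was divided by the PBS ratio at the same time point.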

[4] = PBS stability; type: physicochemical; settings: 5 μM, 37 °C
Method in brief: as §1

[5] = Microsomal stability; type: in vitro ADME; settings: human, liver microsomes, pH 7.4, CL’int, 37 °C, with NADPH
Method in brief: (§2)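 Test compound at 5 μM, in duplicate, with liver microsomes (0.275 mg/mL protein) in 100 mM potassium phosphate, 3 mM MgCl2, 2 mM NADPH, pH 7.4, at 37 °C; a parallel control omits NADPH. Aliquots at 15 sec to 60 min quenched in acidified acetonitrile. Parent quantified by LC-MS/MS against haloperidol internal standard. k from 1/Y-weighted exponential fit; T1/2 = ln2/k.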

[6] = Microsomal stability; type: in vitro ADME; settings: mouse, liver microsomes
Method in brief: as §2

[7] = test system: ALS; settings: ALS patients; ref v; cited from earlier work

SMILES: C[C@@H]1C[C@H]2O[C@@H]2/C=C\C=C\C(=O)Cc2c(Cl)c(O)cc(O)c2C(=O)O1 [radicicol]
efficacy (cell viability) [1]: 85%

solubility at 1 h [2]: 16.4 µg/mL (≈ 56.7 µM) | Recovery Plasma vs. PBS [3]: 91% | PBS Amount Remaining at 60 min [4]: 100% | CLint scaled at 5 μM [5]: 58.5 mL/min/kg | CLint scaled at 5 μM ([6]; pH 7.4, CL’int No NADPH, without NADPH): 61.2 mL/min/kg | CLint scaled at 5 μM ([6]; pH 7.4, CL’int, 5 μM, 37 °C, with NADPH): 292 mL/min/kg
SMILES: Cc1cc(SCc2cc(=O)[nH][nH]2)c(Cl)cc1Cl [compound 1, 5-((2,4-Dichloro-5-methylphenylthio)methyl)-1H-pyrazol-3(2H)-one]

SMILES: Nc1nc2ccc(OC(F)(F)F)cc2s1 [Riluzole]
prolongation of patient life [7]: two to three
